According to PubChem BioAssay:
Active and inactive are the calls of the source.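 Rule for the calls: active = current rise at least 3 SD above the untreated control mean in each of two repeat wells; inactive = the rest.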

The compounds below were run against Potassium voltage-gated channel subfamily KQT member 1 (Homo sapiens) (UniProt P51787) (assay: KCNQ1 channel current potentiators, confirmation, orthogonal assay for KCNQ1 potentiator project, IonWorks patch clamp, KCNQ1-CHO cells (AID 493184)). Settings: automated patch clamp current, at 10 µM.
Chain of Potassium voltage-gated channel subfamily KQT member 1 (Homo sapiens) (P51787 whole entry, looked up): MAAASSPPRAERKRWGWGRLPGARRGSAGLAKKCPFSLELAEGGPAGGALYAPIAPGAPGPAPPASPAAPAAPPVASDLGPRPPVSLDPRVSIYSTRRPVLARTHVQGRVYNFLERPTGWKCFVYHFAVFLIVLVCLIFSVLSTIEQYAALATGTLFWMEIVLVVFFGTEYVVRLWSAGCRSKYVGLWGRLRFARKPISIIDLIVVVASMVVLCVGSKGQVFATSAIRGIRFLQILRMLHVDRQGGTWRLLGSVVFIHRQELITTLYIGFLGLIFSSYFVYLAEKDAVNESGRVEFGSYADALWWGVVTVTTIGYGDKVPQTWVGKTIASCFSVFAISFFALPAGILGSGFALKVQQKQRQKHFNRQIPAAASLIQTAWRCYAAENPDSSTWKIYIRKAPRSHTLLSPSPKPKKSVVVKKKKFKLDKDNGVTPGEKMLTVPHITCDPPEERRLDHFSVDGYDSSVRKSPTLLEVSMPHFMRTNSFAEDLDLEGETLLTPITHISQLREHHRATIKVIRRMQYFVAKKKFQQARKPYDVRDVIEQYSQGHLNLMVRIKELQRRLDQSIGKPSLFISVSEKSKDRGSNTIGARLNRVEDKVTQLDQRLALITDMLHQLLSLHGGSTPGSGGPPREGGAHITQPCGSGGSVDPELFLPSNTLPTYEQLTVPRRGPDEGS
How it was run: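 Probe or stimulus: depolarizing pulse to +40 mV from -90 mV; Material: CHO cells carrying KCNQ1; Compound: one dose, 10 µM final; Signal: automated voltage clamp, amphotericin B perforated patch; Read-out basis: percent current increase versus pre-compound level; Buffer or medium: pH 7.4 external bath; Replication: duplicates.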

outcome, inactive:
CN(C)c1ccc(C(=O)Nc2nnc(C3=COCCO3)o2)cc1
CCOc1ccc(C(=O)N2CCCC(c3nc(-c4ccc(C)o4)no3)C2)cc1 (stereo not given)
CCCCn1c(=O)nc2n(-c3ccccc3C)c3ccccc3cc-2c1=O
CCN(c1ccccc1)S(=O)(=O)c1ccc(OC)c(NC(=O)COc2ccc(C(C)=O)cc2)c1
Cc1[nH]n(-c2ccc(F)cc2)c(=O)c1/C=N/c1sc2c(c1C#N)CCCC2
COc1ccc(C)cc1NC(=O)C(=O)NNC(=O)c1ccco1
CCC1CCCCN1C(=S)NC(=O)c1cccc([N+](=O)[O-])c1 (stereo not given)
CCCn1cc(NC(=O)c2cc(-c3ccccc3)on2)cn1
CCSc1nc2c(sc3ccccc32)c(=O)n1C(C)C
COC(=O)c1sc(NC(=S)NC(=O)c2ccccc2F)nc1C
O=c1cc(N2CCc3ccccc32)[nH]c(=O)n1Cc1ccc(F)cc1
CCc1cc(-c2n[nH]c(C)c2-c2nc3ccccc3s2)c(O)cc1OCC(=O)NN
CCOC(=O)C1CCN(C(=O)c2c(C)oc3c2C(=O)c2ccccc2C3=O)CC1
CC1CN(c2nc(-c3ccc(Br)cc3)nnc2-c2ccccc2)CC(C)N1 (stereo not given)
Cc1cc(C(=O)N2CCCC(N3CCN(c4cccc(Cl)c4)CC3)C2)n(C)n1 (stereo not given)
COc1ccc(NC(=S)NC(=O)c2ccccc2Cl)cc1
Cc1cc(/C=N\NC(=O)CC(=O)NC2CCCCC2)c(C)n1-c1cccc(Cl)c1Cl
CCOc1ccc2nc(/N=C/c3c(C)[nH]n(-c4ccccc4)c3=O)sc2c1
COc1ccc(CCNC(=O)c2c(C)nc3ccccn23)cc1
Cc1ccnc(NS(=O)(=O)c2ccc(NC(=O)C34CC5CC(CC(C5)C3)C4)cc2)n1
CCCCN1CNC(=S)N(c2ccccc2OCC)C1
Cc1ccc(/C=C/C(=O)c2ccccc(=O)c2O)c(C)c1
N#Cc1ccccc1Oc1ccccc1C=O
CCCCCCCC/C=C\CCCCCCCC(=O)O
Oc1ccc(CN2CCCCC2)c2cccnc12
Cc1sc2ncnc(SCC(=O)NC(=O)c3cccn3C)c2c1C
CSc1ccc(NC(=O)CC(C)=O)cc1
CCS(=O)(=O)Nc1ccc(C(=O)CC2(O)C(=O)Nc3ccccc32)cc1 (stereo not given)
O=C(CSc1nnc(SCc2cccc3ccccc23)s1)c1ccc2c(c1)OCO2
CC(C)Cn1c(=S)[nH]c2cc(Cl)ccc21
CCOc1ccc(N=Nc2ccc(O)c3ncccc23)cc1
CCOC(=O)c1cnc(SCC(=O)Nc2nc(C)c(C)s2)nc1N
O=C(O)C1C2CCC(O2)C1C(=O)NCCC1=CCCCC1 (stereo not given)
S=c1nc[nH]c2c1sc1nc(-c3ccccc3)c3c(c12)CCCC3
C=CCn1c(O)c(N=NC(=S)Nc2ccccc2F)c2ccccc21
O=C(Nc1nc2c(F)cc(F)cc2s1)C1COc2ccccc2O1 (stereo not given)
COCCn1cnc2c1c(=O)n(CC#N)c(=O)n2Cc1ccccc1
Cc1cc(C)nc(NC(=O)/C=C/c2ccccc2Cl)n1
CCOc1cc(CNCCCN2CCOCC2)ccc1OCC(=O)NC(C)(C)C
CC(C)(C)c1cc(C(=O)NNC(=O)c2ccc(Cl)cc2)no1
